Experimental data: ChEMBL document CHEMBL1128200, “(R)-(+)-N-[3-[5-[(4-fluorophenyl)methyl]-2-thienyl]-1-methyl- 2-propynyl]-N-hydroxyurea (ABT-761), a second-generation 5-lipoxygenase inhibitor” (J Med Chem, 1995)

Key:
[1] = tested on: Monkey; details: Cercopithecidae; Liver
[2] = biological target: T1, Polyunsaturated fatty acid 5-lipoxygenase (Homo sapiens, UniProt P09917); test: (§1) 5-lipoxygenase Inhibitory activity was measured by enzyme immunoassay using human whole blood stimulated with calcium ionophore (A23187) and LTB4 (leukotriene B4); format: tissue-based
T1 sequence (P09917 whole entry): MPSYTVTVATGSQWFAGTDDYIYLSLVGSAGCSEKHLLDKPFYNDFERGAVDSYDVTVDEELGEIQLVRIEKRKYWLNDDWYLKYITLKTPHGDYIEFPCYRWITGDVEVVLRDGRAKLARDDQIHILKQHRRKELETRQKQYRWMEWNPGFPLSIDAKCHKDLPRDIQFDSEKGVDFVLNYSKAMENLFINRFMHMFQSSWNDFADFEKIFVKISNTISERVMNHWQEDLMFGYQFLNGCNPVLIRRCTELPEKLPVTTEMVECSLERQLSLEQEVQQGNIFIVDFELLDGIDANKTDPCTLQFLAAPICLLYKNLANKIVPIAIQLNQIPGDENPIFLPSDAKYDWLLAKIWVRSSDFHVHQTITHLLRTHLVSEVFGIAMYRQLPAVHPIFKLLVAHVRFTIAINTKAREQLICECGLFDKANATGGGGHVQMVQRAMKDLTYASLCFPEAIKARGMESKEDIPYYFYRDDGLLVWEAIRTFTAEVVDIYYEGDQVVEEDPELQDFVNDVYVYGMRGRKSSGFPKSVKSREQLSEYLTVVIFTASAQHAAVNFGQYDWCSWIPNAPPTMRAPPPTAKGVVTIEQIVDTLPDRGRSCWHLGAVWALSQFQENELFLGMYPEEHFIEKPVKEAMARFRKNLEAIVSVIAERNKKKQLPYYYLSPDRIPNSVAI
How it was run: (§2)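 Heparinized human blood (20 USP units/mL) preincubated with drug or vehicle 15 min at 37 °C, then stimulated with calcium ionophore A23187; LTB4 in extracts quantified by EIA. IC50 estimated by linear regression; means of at least duplicate, mostly triplicate determinations.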

[3] = tested on: Rattus norvegicus; test: Compound was evaluated in vivo for the rat anaphylaxis leukotriene formation at an oral dose of 30 umol/kg; format: functional
How it was run: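 Male Sprague-Dawley rats passively sensitized ip with rabbit anti-BSA antiserum; 3 h later challenged ip with 4 mg BSA in PBS. Drug given by oral gavage 1 h before challenge; killed 15 min post-challenge, peritoneal fluid collected, methanol-extracted, LTE4 measured by EIA. 8 rats/group; percent inhibition versus control group mean.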

[4] = biological target: T2, Polyunsaturated fatty acid 5-lipoxygenase (Homo sapiens) (UniProt P09917); test: as §1; format: tissue-based; details: concentration not given here
T2 sequence (whole entry): T1 sequence (P09917 whole entry)
How it was run: as §2

[5] = Oral bioavailability was determined in guinea pig; format: ADME, organism-based, Cavia porcellus; details: in vivo
[6] = Oral bioavailability was determined in mouse; format: ADME, organism-based; details: in vivo
[7] = Oral bioavailability in rat; format: ADME, organism-based; details: in vivo
[8] = Oral bioavailability was determined in cynomolgus monkey; format: ADME, organism-based, Macaca fascicularis; details: in vivo
[9] = Oral bioavailability was determined in dog; format: ADME, organism-based, Canis lupus familiaris; details: in vivo

Structure (SMILES) | GT rate [1] | IC50 [2] | ED50 [3] | also measured
CC(/C=C\c1ccc(Oc2ccc(F)cc2)o1)N(O)C(N)=O (configuration not stated) | 2.4 | – | – | –
CC(C#Cc1ccc(Cc2ccc(F)cc2)s1)N(O)C(N)=O (configuration not stated) | – | 200 nM | 5.6 mg/kg | –
C[C@@H](C#Cc1ccc(Cc2ccc(F)cc2)s1)N(O)C(N)=O | – | 200 nM | 2.1 mg/kg | –
CC(c1ccc(Oc2ccc(F)cc2)o1)N(O)C(N)=O (configuration not stated) | 0.31 | – | – | inhibition [4]: 58%; inhibition in vivo at 30 µmol/kg [3]: 0%
C[C@H](C#Cc1ccc(Cc2ccc(F)cc2)s1)N(O)C(N)=O [ATRELEUTON] | – | – | 2.8 mg/kg | bioavailability [5]: 90%; bioavailability [6]: 100%; bioavailability [7]: 60%; bioavailability [8]: 90%; bioavailability [9]: 95%
C[C@@H](C#Cc1ccc(Oc2ccc(F)cc2)o1)N(O)C(N)=O | 0.05 | 50 nM | 1.5 mg/kg | –
CC(C#Cc1ccc(Oc2ccc(F)cc2)o1)N(O)C(N)=O (configuration not stated) | 0.02 | 80 nM | 1.2 mg/kg | –
CC(/C=C/c1ccc(Oc2ccc(F)cc2)o1)N(O)C(N)=O (configuration not stated) | 0.07 | – | – | –
NC(=O)N(O)CC#Cc1ccc(Oc2ccc(F)cc2)o1 | 0.03 | 60 nM | – | inhibition in vivo at 30 µmol/kg [3]: 70%
NC(=O)N(O)CC#Cc1ccc(Cc2ccc(F)cc2)s1 | 0.05 | 70 nM | – | inhibition in vivo at 30 µmol/kg [3]: 78%
C[C@H](C#Cc1ccc(Oc2ccc(F)cc2)o1)N(O)C(N)=O | 0.01 | 80 nM | 1.4 mg/kg | –
CC(c1cc2ccccc2s1)N(O)C(N)=O (configuration not stated) [ZILEUTON] | 0.12 | – | 4.4 mg/kg | –
